Assay results gathered from unrelated publications.
Each line is one published result; the experiments were not run side by side.
Target: Casein kinase II subunit alpha (CSNK2A1, Homo sapiens, UniProt P68400)

Compound	test	setting	remaining binding [%]
N[C@H]1CCN(c2nccc(-c3cnn4ncccc34)n2)C1	binding	1 µM	89
C[C@@H](c1ccc(-n2cnc3c(N)ncnc32)cc1)N1CCc2nn(C)c(Cc3ccccc3)c2C1=O	binding, competition with immobilised ligand	0.1 µM	73
CN(CCCC(F)(F)F)c1nccc(-c2cnn3ncccc23)n1	binding	1 µM	66
CNC(=O)[C@@H]1CC[C@@H](n2c(-c3ccc4cnccc4c3)nc3ccc(C(=O)NCc4cccc(C(N)=O)c4)cc32)C1	binding, competition with immobilised ligand	1 µM	94
O=S(=O)(NC1CCC(c2cc(F)ccc2F)(S(=O)(=O)c2ccc(Cl)cc2)CC1)C(F)(F)F (centres unmarked)	cell-free assay, competition with immobilised ligand	1 µM	85
CN(C)c1ncc(F)c(-c2cnn3ncccc23)n1	binding	1 µM	100
CCC(=O)N[C@H]1CC[C@@H](C(=O)N(C)c2ccc(-c3nc4ccccc4o3)cc2)C1	cell-free assay, competition with immobilised ligand	1 µM	74
Cc1cnn2ncc(-c3ccnc(N(C)C)n3)c2c1	binding	1 µM	86
c1cncc(-c2cccc(Nc3nccc(NC4CCCCC4)n3)c2)c1	binding, competition with immobilised ligand	10 µM	72
CSc1cccnc1N1CCN(Cc2nc3ccccc3[nH]2)CC1	cell-free assay, competition with immobilised ligand	1 µM	81
O=C(c1ccc(Nc2ncc(Cl)c(-c3cc4ccccc4s3)n2)cc1)N1CCC(N2CCCC2)CC1	binding, competition with immobilised ligand	1 µM	0.9
F[C@@H]1CCN(c2nccc(-c3cnn4ncccc34)n2)C1	binding	1 µM	58
Cn1nc(C(F)(F)F)cc1-c1cnc(N2CCc3cc(S(=O)(=O)Nc4c(F)cc(Cl)cc4F)cc(N4CCCC4=O)c32)nc1	cell-free assay, competition with immobilised ligand	1 µM	65
O=C(c1ccc(Nc2nccc(-c3cc4ccccc4s3)n2)cc1)N1CCC(N2CCCC2)CC1	binding, competition with immobilised ligand	1 µM	23
CC1CCCN1c1nccc(-c2cnn3ncccc23)n1 (centres unmarked)	binding	1 µM	90
N#CC1(c2ccccn2)CCN(Cc2cc(C(=O)N3CCCC3)c(=O)n3ccccc23)CC1	cell-free assay, competition with immobilised ligand	1 µM	100
COc1ncc2cc3ccccc3nc2c1C#N	cell-free assay, competition with immobilised ligand	5 µM	92
O=C(NCCCN1CCOCC1)c1ccc(Nc2nccc(-c3cc4ccccc4s3)n2)cc1	binding, competition with immobilised ligand	1 µM	37
CC(=O)c1c(NS(C)(=O)=O)c2cc(-c3ccc(Cl)cc3)c(-c3ccc(Cl)cc3Cl)nc2n(C)c1=O	cell-free assay, competition with immobilised ligand	1 µM	92
O=C(Nc1c[nH]nc1C(=O)NC1CCNCC1)c1cc(F)cc(F)c1	binding, competition with immobilised ligand	1 µM	100
